The data set concerns MS2 coat protein. Kind of data set: apparent Kd, MS2 coat protein; higher = weaker binding; RNA-MaP array; FMN 200 µM where present. Summed up:
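SNAP-549-labelled MS2 coat protein, doubled from 0.7 or 1.5 nM to 3 µM, was titrated over designs transcribed by stalled E. coli RNA polymerase on Illumina sequencing-chip clusters. Titrations were run without and then with constant ligand in 100 mM Tris-HCl pH 7.5, 80 mM KCl, 4 mM MgCl2, BSA, DTT, yeast tRNA and Tween-20. The apparent Kd is the median of filtered per-cluster fits to green signal normalised to red-channel RNA signal and control-cluster median Fmax.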

Where [1] appears, read: designed as: OFF switch for flavin mononucleotide, no ligand.
[2] abbreviates: ligand present: flavin mononucleotide, designed as: OFF switch for flavin mononucleotide.
The mark [3] stands for this setting: designed as: ON switch for flavin mononucleotide, no ligand.
Setting [4] is: ligand present: flavin mononucleotide, designed as: ON switch for flavin mononucleotide.

The apparent Kd is a dissociation constant that holds for the conditions of the assay. Take “GGAUAGUGAGGAUAUCGAUGUUAGGAGGAGGAGGUAGGAGGCGAGAAGGCACAUGAGGAUCACCCAUGUAUGGU”: the “apparent Kd” value runs as follows: under setting [1], 31.8 nM; under setting [2], 29.4 nM.
For “AGGGCGAAAUGGCUCUAUGAGAUGAGAAGGGUAGGAGGGUGGAAGUACAUGAGGAUCACCCAUGUACAGGAUAUCAUGCCGAUU”, the “apparent Kd” value under setting [1] was 6.42 nM and the “apparent Kd” value under setting [2] was 6.4 nM.
As for “AAAGUGUUAGGAUAUGUGAAGGCGUCUGAUAGACGAGGCCUGCAGAAGGGACAUGAGGAUCACCCAUGUAAAAA”, the “apparent Kd” value by setting is: under setting [1], 56.8 nM; under setting [2], 26 nM.
For “CUUUUGUGAGGAUAUCAUUAGUAAAAAAAUAAAAUUACUACUGAGAAGGCACAUGAGGAUCACCCAUGUUCCUC” the same measures were 35.5 nM and 233 nM.
For “GUCAGCUCGUGAGGAUAUACAACACUGCUUCGGCAGUGUAUUAAGAUGACAUGAGGAUCACCCAUGUAGAAGGCACGAGCUGAU”, the “apparent Kd” value runs as follows: under setting [1], 5.78 nM; under setting [2], 21 nM.
For “CCGCCCUGAGGAUAUCCACCCUCAUACAUGAGGAUCACCCAUGUUCACCCUUGGGUUCCCGGAGAAGGCAGCCUUC” the same measures were 566 nM and 548 nM.
For the sequence “GUCAGCUCGUGAGGAUAUACAAGACUGCUUCGGCAGUGUAUUAAGAUCACAUGAGGAUCACCCAUGUAGAAGGCACGAGCUGAU”, the “apparent Kd” value is 8.12 nM under setting [1] and 79.6 nM under setting [2].
As for “AAGAAGAUAGGAUAUACGAGGAGAGGAGAGAAGAGGUGAGGACAUGAGGAUCACCCAUGUAGAAGGAUCAGGAA”, the “apparent Kd” value was found to be 46.6 nM under setting [1] and 35.6 nM under setting [2].
“GUUUAGUGAGGAUAUGUGGCAUCGCUCGAGCGCGGUCGGCUACAGAAGGCACAUGAGGAUCACCCAUGUUUCUC”: the “apparent Kd” value was determined as 41.8 nM under setting [1] and 471 nM under setting [2].
As to “GGUCUUCAAGUCAGGAUAUCGUCUAAUAGAUAUAACGAGAAGGGACAUGAGGAUCACCCAUGUCGUCUCAUCAG”, the “apparent Kd” value runs as follows: under setting [1], 23.6 nM; under setting [2], 69.1 nM.
As for “AUUAUGUAAGGAUAUCUUACAUGUGACUUCGGUCACUGUUAAGAGAAGGUACAUGAGGAUCACCCAUGUAUAAC”, the “apparent Kd” value is 19.6 nM under setting [1] and 22.4 nM under setting [2].
For “ACAUCACAUGAGGAUCACCCAUGUCAGGAUAUCGACUGAACAGCUUCGGCUGUUCAGUCGAGAAGGGACAAUUA” the same measures were 66.5 nM and 131 nM.
For “CGUGGCCGAGGAUAUACGGACGUGUCGCCGGGUGUCGUGGGACAUGAGGAUCACCCAUGUAGAAGGUGGUUGUC” the same measures were 53.5 nM and 39 nM.
For “ACAAUAGUAUCACAUGUAUUACAUGAGGAUCACCCAUGUAACUAGGAUAUGUUUUAGAAUUUACAACAGAAGGAGUUAUUAUGU” the same measures were 8.48 nM and 14.1 nM.
Consider “UGUUGUAUUACAGGAUAUCUAUGAUUUUAAUUUAGAGAAGGGUAUUCACAUGAGGAUCACCCAUGUAUAUACGAGGAAGUUGUG”, for which the “apparent Kd” value was determined as 51.2 nM under setting [3] and 58.9 nM under setting [4].
On to “CCAUGGUGGGCAGGAUAUCGUCCAGCUUGCGGACGAGAAGGGCUAGAACAUGAGGAUCACCCAUGUGAAAAGCGGGUUGUCCAA”, for which the “apparent Kd” value by setting is: under setting [1], 27.8 nM; under setting [2], 145 nM.
On to “AAAAUUUAUUGAGGAUAUUCAUACACUGUAUACGGAGAAGGCAAACAAUCAUGAGGACAUGAGGAUCACCCAUGUUGUGACCAU”, for which the “apparent Kd” value runs as follows: under setting [3], 18.5 nM; under setting [4], 12.2 nM.
For the sequence “GUUAUAAAGGUAGGAUAUUGUAUUAUAAUUAAAUAAGAAGGAUCUCACAUGAGGAUCACCCAUGUAAGAGGAUCACCCAUGUAU”, the “apparent Kd” value is 9.63 nM under setting [1] and 8.14 nM under setting [2].
Consider “GCUAGUCAUGUCAGGAUAUGCAGAUCCUUGGAUCUGCAGAAGGGACAUGAGGAUCACCCAUGUGCCUAGCUAGC”, for which the “apparent Kd” value is 41 nM under setting [1] and 317 nM under setting [2].
For the sequence “AGCUGCCGGUCACAUGAGGAUCACCCAUGUAACCUGCAUUCACAGGAUAUGUUGGCUCCUUGCCGGCAGAAGGGUGAAGCGCCG”, the “apparent Kd” value was 371 nM under setting [3] and 107 nM under setting [4].
Turning to “UAUCUAUUUAUGGGAUUAGAAUAUGAGGAUAUCAUUUUUUUAUACAUGAGGAUCACCCAUGUUUCUGAGAAGGCAUAUUUAAUA”, the “apparent Kd” value is, setting by setting: under setting [3], 16.9 nM; under setting [4], 5.72 nM.
For “CCUCGACAUGAGGAUCACCCAUGUCAGGAUAUUGUGUUUUGGGUUUUUUACCUUUAGGCAAGAAGGGAUGUGUG”, the “apparent Kd” value under setting [1] is 16.4 nM and the “apparent Kd” value under setting [2] was 24.1 nM.
On to “AACUAGCUAGGAUAUACAUGAGGAUCACCCAUGUAAAAAAAAAAAAAAAGAUUUAUAUGUAGAAGGAGCUAGUA”, for which the “apparent Kd” value is, setting by setting: under setting [1], 40.1 nM; under setting [2], 65.8 nM.
For “GGCUGUUUAGGAUAUACAUGAGGAUCACCCAUGUCGUUUAAUACAGACGGAUCCAACUGUAGAAGGAGAUGCCG” the same measures were 102 nM and 79.7 nM.

For the origin of these results see the EternaBench riboswitch data.
